Data taken from ChEMBL document CHEMBL2401672, “2-[(3aR,4R,5S,7aS)-5-{(1S)-1-[3,5-bis(trifluoromethyl)phenyl]-2-hydroxyethoxy}-4-(2-methylphenyl)octahydro-2H-isoindol-2-yl]-1,3-oxazol-4(5H)-one: a potent human NK1 receptor antagonist with multiple clearance pathways” (J Med Chem, 2013).
One block for each compound: values may come before it. Calls of active or inactive are those of the source. No cut-off for these calls is given here.

What was measured:
Rhesus monkey [1] = assay: Ex vivo NK1 receptor occupancy in rhesus monkey brain assessed as concentration required for 90% occupancy at 67 nM plasma concentration by PET imaging analysis; assay type: functional, Macaca mulatta
[2] = Oral bioavailability in rat at 2 mg/kg; assay type: ADME, organism-based; conditions: in vivo
Outline: (§1)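 Rat PK used 1 mg/kg iv and 2 mg/kg po, while dog and monkey received 0.5 mg/kg iv and 1 mg/kg po. Oral dosing was given as a solution, either in ethanol/PEG400/water (20:40:40, v/v/v) or in Inwittor 742/Tween 80, depending on the compound. Plasma CLp, Vdss, t1/2 and F% were derived from these studies.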

Rhesus monkey [3] = assay: Ex vivo NK1 receptor occupancy in rhesus monkey brain assessed as concentration required for 50% occupancy at 13 nM plasma concentration by PET imaging analysis; assay type: functional, Macaca mulatta
Gerbillinae [4] = assay: Antagonist activity at NK1 receptor in iv dosed gerbil brain assessed as inhibition of GR73632-induced foot tapping after 1 hr; assay type: functional, organism-based
Outline: (§2)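 Gerbils received the antagonist iv 1 h before central administration of the NK1 agonist GR73632. Hind-foot tapping was scored. ID50 (mg/kg) was derived for blockade of tapping, and plasma and brain IC50 (nM) were derived from drug levels at 1 h […].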

Gerbillinae [5] = assay: Antagonist activity at NK1 receptor in iv dosed gerbil assessed as inhibition of GR73632-induced foot tapping after 1 hr; assay type: functional; conditions: read-out: ID50 (the source's name); outline: as §2
Gerbillinae [6] = assay: Antagonist activity at NK1 receptor in iv dosed gerbil assessed as inhibition of GR73632-induced foot tapping; assay type: functional, organism-based; outline: as §2
Neuromedin-K receptor = biological target: T1, Neuromedin-K receptor (Homo sapiens, UniProt P29371); assay: Binding affinity to human NK3 receptor
T1 sequence (P29371 whole entry): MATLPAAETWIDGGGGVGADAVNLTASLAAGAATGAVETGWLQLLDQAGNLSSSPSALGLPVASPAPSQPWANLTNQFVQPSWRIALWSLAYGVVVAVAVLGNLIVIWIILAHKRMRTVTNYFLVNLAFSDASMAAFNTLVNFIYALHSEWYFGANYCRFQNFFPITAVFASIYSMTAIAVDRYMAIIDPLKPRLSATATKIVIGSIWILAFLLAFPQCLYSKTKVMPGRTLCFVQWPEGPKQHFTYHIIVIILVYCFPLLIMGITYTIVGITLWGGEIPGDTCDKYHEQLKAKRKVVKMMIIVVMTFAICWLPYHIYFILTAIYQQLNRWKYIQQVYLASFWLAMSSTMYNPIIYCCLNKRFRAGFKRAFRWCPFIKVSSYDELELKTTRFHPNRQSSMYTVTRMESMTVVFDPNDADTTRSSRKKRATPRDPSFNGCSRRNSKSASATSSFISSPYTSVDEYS

Substance-K receptor = biological target: T2, Substance-K receptor (Homo sapiens, UniProt P21452); assay: Binding affinity to human NK2 receptor
T2 sequence (P21452 whole entry): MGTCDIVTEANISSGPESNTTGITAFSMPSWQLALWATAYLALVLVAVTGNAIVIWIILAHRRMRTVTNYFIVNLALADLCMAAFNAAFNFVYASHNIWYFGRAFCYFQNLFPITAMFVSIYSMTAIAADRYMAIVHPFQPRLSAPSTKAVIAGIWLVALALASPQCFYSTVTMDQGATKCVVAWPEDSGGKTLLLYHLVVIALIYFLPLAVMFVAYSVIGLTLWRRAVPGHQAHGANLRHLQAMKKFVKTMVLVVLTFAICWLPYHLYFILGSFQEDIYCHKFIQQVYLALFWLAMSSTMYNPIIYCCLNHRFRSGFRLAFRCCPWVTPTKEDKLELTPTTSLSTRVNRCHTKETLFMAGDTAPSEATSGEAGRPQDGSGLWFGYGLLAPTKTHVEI

Substance-P receptor [7] = biological target: T3, Substance-P receptor (Homo sapiens, UniProt P25103); assay: Antagonist activity at human NK1 receptor expressed in CHO cells assessed as IP1 generation measured as remaining substance P response at 100 nM
[8] = biological target: T4, Nuclear receptor subfamily 1 group I member 2 (Homo sapiens, UniProt O75469); assay: Agonist activity at human PXR at 3.4 uM relative to rifampicin
T4 sequence (O75469 whole entry): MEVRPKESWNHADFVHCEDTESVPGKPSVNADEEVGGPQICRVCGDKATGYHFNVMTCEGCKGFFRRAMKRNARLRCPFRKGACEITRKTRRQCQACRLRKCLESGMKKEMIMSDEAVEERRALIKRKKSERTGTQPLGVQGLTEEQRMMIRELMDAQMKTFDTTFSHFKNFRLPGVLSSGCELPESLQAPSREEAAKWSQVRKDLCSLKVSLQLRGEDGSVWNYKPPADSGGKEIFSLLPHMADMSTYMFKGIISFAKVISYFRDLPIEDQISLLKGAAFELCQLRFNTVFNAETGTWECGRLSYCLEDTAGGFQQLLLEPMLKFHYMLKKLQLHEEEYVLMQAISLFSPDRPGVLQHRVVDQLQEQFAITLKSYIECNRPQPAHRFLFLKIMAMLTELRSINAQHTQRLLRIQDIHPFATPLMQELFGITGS
Outline: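 PXR agonism was measured in human hepatocytes with test compound at 3.4 μM, and the response was expressed as % relative to rifampicin.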

Cytochrome P450 2C9 = Cytochrome P450 2C9 (Homo sapiens, UniProt P11712); assay: Inhibition of human CYP2C9; assay type: ADME
Cytochrome P450 2D6 = Cytochrome P450 2D6 (Homo sapiens, UniProt P10635); assay: Inhibition of human CYP2D6; assay type: ADME
Cytochrome P450 3A4 = Cytochrome P450 3A4 (Homo sapiens, UniProt P08684); assay: Inhibition of human CYP3A4; assay type: ADME
Cytochrome P450 2C8 = biological target: T5, Cytochrome P450 2C8 (Homo sapiens, UniProt P10632); assay: Inhibition of human CYP2C8; assay type: ADME
T5 sequence (P10632 whole entry): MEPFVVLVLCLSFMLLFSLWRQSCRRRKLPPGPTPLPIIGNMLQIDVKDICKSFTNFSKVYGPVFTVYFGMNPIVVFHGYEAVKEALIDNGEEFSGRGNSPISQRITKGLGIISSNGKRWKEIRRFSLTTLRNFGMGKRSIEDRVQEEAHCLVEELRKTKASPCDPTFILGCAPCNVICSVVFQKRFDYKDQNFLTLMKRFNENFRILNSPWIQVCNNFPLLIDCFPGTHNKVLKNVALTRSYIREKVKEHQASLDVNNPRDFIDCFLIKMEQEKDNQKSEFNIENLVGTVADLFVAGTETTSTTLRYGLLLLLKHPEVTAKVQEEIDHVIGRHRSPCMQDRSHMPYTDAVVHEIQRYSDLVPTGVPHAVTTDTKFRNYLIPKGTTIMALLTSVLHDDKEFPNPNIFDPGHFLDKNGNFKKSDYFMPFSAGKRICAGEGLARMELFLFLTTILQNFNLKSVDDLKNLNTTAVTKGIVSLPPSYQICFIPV

[9] = Metabolic stability in human hepatocytes assessed as compound remaining at 1 uM after 24 hrs; assay type: ADME, cell-based, Hepatocyte; conditions: read-out: Stability
Outline: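 Tritium-labelled compound at 1 μM was incubated with cultured human hepatocytes (300 000 cells per incubation) for 24 h, followed by metabolite profiling.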

[10] = Oral bioavailability in dog 1 mg/kg; assay type: ADME, organism-based, Canis lupus familiaris; conditions: in vivo; outline: as §1
[11] = Oral bioavailability in monkey 1 mg/kg; assay type: ADME, organism-based, Macaca mulatta; conditions: rhesus monkey, in vivo; outline: as §1
[12] = Half life in dog at 0.5 mg/kg, iv and 1 mg/kg, po; assay type: ADME, organism-based, Canis lupus familiaris; conditions: in vivo; outline: as §1
[13] = Half life in monkey at 0.5 mg/kg, iv and 1 mg/kg, po; assay type: ADME, organism-based, Macaca mulatta; conditions: rhesus monkey, in vivo; outline: as §1
[14] = Half life in rat at 1 mg/kg, iv and 2 mg/kg, po; assay type: ADME, organism-based; conditions: in vivo; outline: as §1
[15] = Volume of distribution at steady state in monkey at 0.5 mg/kg, iv and 1 mg/kg, po; assay type: ADME, organism-based, Macaca mulatta; conditions: rhesus monkey, in vivo, read-out: Vdss; outline: as §1
[16] = Volume of distribution at steady state in rat at 1 mg/kg, iv and 2 mg/kg, po; assay type: ADME, organism-based; conditions: in vivo, read-out: Vdss; outline: as §1
[17] = Volume of distribution at steady state in dog at 0.5 mg/kg, iv and 1 mg/kg, po; assay type: ADME, organism-based, Canis lupus familiaris; conditions: in vivo, read-out: Vdss; outline: as §1
[18] = Plasma clearance in monkey at 0.5 mg/kg, iv and 1 mg/kg, po; assay type: ADME, organism-based, Macaca mulatta; conditions: rhesus monkey; outline: as §1
[19] = Plasma clearance in rat at 1 mg/kg, iv and 2 mg/kg, po; assay type: ADME, organism-based; outline: as §1
[20] = Plasma clearance in dog at 0.5 mg/kg, iv and 1 mg/kg, po; assay type: ADME, organism-based, Canis lupus familiaris; outline: as §1
Gerbillinae [21] = assay: Antagonist activity at NK1 receptor in iv dosed gerbil plasma assessed as inhibition of GR73632-induced foot tapping after 1 hr; assay type: functional, organism-based; outline: as §2
Substance-P receptor [22] = biological target: T3, Substance-P receptor; assay: Displacement of [125I]substance P from human NK1 receptor expressed in CHO cells in presence of human serum; assay type: cell-based
Outline: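 Inhibition of [¹²⁵I]substance P binding to human NK1 receptor in vitro, with 50% human serum added to the binding medium; IC₅₀ (nM) derived.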

T3 sequence (P25103 whole entry): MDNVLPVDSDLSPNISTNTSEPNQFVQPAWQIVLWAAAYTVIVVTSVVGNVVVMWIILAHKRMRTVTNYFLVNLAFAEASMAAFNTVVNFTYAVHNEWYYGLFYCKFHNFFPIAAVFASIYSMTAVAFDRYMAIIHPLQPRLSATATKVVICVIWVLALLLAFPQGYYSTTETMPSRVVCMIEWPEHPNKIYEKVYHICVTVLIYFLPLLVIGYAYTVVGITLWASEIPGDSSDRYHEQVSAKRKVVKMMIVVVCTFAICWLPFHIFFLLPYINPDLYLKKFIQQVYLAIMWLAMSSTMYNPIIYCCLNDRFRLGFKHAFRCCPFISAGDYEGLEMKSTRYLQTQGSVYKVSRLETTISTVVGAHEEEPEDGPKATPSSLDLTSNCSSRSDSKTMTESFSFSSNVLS
Chain of Cytochrome P450 2C9 (P11712 whole entry): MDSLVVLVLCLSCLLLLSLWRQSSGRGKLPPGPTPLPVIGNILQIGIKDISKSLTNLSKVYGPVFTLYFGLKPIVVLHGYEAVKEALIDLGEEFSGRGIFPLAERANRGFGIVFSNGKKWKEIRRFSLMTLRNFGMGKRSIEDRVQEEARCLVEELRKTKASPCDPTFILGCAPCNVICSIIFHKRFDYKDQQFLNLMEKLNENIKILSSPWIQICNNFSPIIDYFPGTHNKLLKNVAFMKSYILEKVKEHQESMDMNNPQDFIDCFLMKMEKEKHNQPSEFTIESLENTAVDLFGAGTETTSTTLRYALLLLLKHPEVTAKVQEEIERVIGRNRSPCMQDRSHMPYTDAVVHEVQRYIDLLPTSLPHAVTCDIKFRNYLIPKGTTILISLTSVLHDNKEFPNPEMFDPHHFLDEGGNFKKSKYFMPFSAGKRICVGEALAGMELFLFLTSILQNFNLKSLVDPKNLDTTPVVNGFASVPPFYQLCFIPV
Chain of Cytochrome P450 3A4 (P08684 whole entry): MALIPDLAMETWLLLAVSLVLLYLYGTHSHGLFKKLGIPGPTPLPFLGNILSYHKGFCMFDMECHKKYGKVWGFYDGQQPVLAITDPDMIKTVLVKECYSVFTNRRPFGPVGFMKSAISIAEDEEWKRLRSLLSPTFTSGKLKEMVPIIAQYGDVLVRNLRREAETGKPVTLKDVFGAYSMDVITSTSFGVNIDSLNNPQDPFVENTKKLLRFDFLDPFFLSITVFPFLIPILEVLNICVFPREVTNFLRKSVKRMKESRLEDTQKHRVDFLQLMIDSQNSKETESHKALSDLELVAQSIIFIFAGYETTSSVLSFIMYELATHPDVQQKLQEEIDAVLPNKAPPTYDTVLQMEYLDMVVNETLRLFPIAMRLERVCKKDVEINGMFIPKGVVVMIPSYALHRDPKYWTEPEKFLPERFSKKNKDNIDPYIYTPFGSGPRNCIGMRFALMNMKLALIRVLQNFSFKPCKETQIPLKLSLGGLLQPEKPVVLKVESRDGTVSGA
Chain of Cytochrome P450 2D6 (P10635 whole entry): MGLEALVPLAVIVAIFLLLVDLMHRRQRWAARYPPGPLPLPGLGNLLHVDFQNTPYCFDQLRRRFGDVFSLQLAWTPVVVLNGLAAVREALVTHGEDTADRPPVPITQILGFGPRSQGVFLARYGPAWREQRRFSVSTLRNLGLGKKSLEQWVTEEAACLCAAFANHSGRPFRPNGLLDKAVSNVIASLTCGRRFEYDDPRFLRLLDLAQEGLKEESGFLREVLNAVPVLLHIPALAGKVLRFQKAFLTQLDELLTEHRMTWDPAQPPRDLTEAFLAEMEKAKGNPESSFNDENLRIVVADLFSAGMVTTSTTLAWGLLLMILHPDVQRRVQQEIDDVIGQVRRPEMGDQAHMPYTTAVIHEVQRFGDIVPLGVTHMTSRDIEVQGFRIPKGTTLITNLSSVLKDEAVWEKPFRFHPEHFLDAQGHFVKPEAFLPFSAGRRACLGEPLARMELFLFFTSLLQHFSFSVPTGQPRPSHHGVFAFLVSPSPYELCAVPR

bioavailability [2]: 40%
IC50 (Gerbillinae [4]): 7.7 nM
inhibition (Gerbillinae [6]): Active
IC50 (Neuromedin-K receptor): 2400 nM
IC50 (Substance-K receptor): 2.4 µM
residual activity (Substance-P receptor [7]): 5%
Structure (SMILES): C[C@@H](O[C@H]1CC[C@@H]2CN(C3=CC(=O)CC3)C[C@H]2[C@@H]1c1ccc(F)cc1)c1cc(C(F)(F)F)cc(C(F)(F)F)c1 [SERLOPITANT]
Occ90 (Rhesus monkey [1]): 67 nM
Occ50 (Rhesus monkey [3]): 9 nM
ED50 (Gerbillinae [5]): 0.08 mg/kg

Activity [8]: 14%
IC50 (Cytochrome P450 2C9): 41 µM
IC50 (Cytochrome P450 2D6): 61 µM
IC50 (Cytochrome P450 3A4): 15 µM
IC50 (Cytochrome P450 2C8): 21 µM
remaining at 24 h, 1 µM [9]: 68%
bioavailability [10]: 38%
bioavailability [11]: 66%
bioavailability [2]: 92%
half-life [12]: 660 min
half-life [13]: 780 min
half-life [14]: 282 min
Vd [15]: 5.7 L/kg
Vd [16]: 3.1 L/kg
Vd [17]: 1.2 L/kg
clearance [18]: 8 mL/min/kg
clearance [19]: 7.5 mL/min/kg
clearance [20]: 1.4 mL/min/kg
IC50 (Gerbillinae [4]): 8 nM
IC50 (Gerbillinae [21]): 5 nM
inhibition (Gerbillinae [6]): Active
IC50 (Neuromedin-K receptor): 2500 nM
IC50 (Substance-K receptor): 7.2 µM
IC50 (Substance-P receptor [22]): 0.75 nM
residual activity (Substance-P receptor [7]): 3%
Structure (SMILES): Cc1ccccc1[C@H]1[C@@H]2CN(C3=NC(=O)CO3)C[C@H]2CC[C@@H]1O[C@H](CO)c1cc(C(F)(F)F)cc(C(F)(F)F)c1
Occ90 (Rhesus monkey [1]): 22 nM
Occ50 (Rhesus monkey [3]): 13 nM
ED50 (Gerbillinae [5]): 0.03 mg/kg
